ChEMBL document CHEMBL3853331, “Preparation, Antiepileptic Activity, and Cardiovascular Safety of Dihydropyrazoles as Brain-Penetrant T-Type Calcium Channel Blockers” (J Med Chem, 2016)
≈ marks a conversion by molar mass, not a printed value.

Experiments:
[1] = target: Voltage-dependent L-type calcium channel subunit alpha-1C (Homo sapiens, UniProt Q13936); test: Inhibition of recombinant […] calcium channel Cav1.2 (unknown origin) expressed in HEK293 cells assessed as inhibition of Kcl-induced calcium influx preincubated for 3 mins prior CaCl2 addition by Fluo-4-AM dye-based FLIPR assay; type: cell-based
Chain of Voltage-dependent L-type calcium channel subunit alpha-1C (Q13936 whole entry): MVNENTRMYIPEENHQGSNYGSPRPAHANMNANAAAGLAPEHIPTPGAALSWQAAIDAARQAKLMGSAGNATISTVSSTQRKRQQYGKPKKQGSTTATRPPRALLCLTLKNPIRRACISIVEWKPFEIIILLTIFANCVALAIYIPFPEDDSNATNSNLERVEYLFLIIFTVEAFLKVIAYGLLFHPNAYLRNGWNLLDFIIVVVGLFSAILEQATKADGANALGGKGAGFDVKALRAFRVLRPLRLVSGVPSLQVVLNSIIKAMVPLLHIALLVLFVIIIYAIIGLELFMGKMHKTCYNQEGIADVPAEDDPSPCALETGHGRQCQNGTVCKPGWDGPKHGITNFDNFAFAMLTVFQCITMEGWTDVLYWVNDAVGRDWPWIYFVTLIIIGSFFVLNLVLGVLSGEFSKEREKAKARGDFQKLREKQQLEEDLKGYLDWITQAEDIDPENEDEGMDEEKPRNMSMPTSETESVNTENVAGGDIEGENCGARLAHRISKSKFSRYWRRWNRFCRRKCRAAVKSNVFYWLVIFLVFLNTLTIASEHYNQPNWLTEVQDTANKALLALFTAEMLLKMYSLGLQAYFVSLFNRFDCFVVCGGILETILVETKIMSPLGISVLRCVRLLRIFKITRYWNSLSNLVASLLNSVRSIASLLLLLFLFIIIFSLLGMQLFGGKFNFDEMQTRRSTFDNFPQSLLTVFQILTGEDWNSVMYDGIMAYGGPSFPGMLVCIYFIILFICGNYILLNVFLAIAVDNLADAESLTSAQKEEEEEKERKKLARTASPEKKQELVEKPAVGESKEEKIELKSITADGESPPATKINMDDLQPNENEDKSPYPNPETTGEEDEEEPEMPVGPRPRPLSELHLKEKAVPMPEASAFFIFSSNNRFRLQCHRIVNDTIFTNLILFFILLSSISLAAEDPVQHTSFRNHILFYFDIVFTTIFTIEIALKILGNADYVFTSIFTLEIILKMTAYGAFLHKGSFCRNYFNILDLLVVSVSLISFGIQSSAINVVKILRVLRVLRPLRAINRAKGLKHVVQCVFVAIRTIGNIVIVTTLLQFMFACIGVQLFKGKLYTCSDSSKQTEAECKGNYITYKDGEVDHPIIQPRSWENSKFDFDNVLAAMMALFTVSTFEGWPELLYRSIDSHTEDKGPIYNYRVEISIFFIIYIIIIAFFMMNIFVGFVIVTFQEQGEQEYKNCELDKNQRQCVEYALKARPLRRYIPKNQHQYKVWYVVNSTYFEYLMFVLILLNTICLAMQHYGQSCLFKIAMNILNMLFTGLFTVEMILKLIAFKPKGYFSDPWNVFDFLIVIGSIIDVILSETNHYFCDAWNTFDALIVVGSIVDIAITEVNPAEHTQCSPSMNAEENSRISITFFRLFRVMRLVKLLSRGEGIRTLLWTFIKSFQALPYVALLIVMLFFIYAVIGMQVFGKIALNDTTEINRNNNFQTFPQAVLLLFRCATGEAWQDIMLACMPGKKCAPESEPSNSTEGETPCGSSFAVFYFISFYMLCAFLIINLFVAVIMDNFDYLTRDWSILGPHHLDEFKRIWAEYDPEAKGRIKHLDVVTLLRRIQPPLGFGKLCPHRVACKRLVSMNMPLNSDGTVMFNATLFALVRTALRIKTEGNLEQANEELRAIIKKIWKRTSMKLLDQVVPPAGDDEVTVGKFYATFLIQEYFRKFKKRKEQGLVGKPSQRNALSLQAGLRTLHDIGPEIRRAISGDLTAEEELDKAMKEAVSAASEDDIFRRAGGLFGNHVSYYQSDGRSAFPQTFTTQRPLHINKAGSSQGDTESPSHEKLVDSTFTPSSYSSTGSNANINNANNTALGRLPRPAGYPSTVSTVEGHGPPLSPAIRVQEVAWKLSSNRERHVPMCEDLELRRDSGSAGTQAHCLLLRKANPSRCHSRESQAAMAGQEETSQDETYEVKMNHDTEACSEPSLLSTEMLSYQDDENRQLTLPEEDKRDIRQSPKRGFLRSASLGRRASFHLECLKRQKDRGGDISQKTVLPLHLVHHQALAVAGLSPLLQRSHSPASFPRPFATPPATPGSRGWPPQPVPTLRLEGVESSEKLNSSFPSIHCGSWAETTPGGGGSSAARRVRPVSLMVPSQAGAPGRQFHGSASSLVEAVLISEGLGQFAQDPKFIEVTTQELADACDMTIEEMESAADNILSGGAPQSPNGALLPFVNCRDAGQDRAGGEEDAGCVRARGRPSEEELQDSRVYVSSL
Outline: (§1)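 HEK293 cells stably expressing the channel, seeded overnight and loaded 1 h at 37°C with 3 µM Fluo-4-AM. Compounds given as a 3-fold dilution series from 10 µM to 0.05 nM and incubated 3 min. For T-type channels, dilutions in TEAC buffer and stimulation with 10 mM final CaCl2. For Cav1.2, dilutions in assay buffer and stimulation with 20 mM final KCl. IC50 from area under the fluorescence trace against vehicle; mean of at least two experiments.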

[2] = target: Voltage-dependent T-type calcium channel subunit alpha-1H (Homo sapiens, UniProt O95180); test: Inhibition of recombinant T-type calcium channel Cav3.2 (unknown origin) expressed in HEK293 cells assessed as inhibition of CaCl2-induced calcium influx preincubated for 3 mins prior CaCl2 addition by Fluo-4-AM dye-based FLIPR assay; type: cell-based
Chain of Voltage-dependent T-type calcium channel subunit alpha-1H (O95180 whole entry): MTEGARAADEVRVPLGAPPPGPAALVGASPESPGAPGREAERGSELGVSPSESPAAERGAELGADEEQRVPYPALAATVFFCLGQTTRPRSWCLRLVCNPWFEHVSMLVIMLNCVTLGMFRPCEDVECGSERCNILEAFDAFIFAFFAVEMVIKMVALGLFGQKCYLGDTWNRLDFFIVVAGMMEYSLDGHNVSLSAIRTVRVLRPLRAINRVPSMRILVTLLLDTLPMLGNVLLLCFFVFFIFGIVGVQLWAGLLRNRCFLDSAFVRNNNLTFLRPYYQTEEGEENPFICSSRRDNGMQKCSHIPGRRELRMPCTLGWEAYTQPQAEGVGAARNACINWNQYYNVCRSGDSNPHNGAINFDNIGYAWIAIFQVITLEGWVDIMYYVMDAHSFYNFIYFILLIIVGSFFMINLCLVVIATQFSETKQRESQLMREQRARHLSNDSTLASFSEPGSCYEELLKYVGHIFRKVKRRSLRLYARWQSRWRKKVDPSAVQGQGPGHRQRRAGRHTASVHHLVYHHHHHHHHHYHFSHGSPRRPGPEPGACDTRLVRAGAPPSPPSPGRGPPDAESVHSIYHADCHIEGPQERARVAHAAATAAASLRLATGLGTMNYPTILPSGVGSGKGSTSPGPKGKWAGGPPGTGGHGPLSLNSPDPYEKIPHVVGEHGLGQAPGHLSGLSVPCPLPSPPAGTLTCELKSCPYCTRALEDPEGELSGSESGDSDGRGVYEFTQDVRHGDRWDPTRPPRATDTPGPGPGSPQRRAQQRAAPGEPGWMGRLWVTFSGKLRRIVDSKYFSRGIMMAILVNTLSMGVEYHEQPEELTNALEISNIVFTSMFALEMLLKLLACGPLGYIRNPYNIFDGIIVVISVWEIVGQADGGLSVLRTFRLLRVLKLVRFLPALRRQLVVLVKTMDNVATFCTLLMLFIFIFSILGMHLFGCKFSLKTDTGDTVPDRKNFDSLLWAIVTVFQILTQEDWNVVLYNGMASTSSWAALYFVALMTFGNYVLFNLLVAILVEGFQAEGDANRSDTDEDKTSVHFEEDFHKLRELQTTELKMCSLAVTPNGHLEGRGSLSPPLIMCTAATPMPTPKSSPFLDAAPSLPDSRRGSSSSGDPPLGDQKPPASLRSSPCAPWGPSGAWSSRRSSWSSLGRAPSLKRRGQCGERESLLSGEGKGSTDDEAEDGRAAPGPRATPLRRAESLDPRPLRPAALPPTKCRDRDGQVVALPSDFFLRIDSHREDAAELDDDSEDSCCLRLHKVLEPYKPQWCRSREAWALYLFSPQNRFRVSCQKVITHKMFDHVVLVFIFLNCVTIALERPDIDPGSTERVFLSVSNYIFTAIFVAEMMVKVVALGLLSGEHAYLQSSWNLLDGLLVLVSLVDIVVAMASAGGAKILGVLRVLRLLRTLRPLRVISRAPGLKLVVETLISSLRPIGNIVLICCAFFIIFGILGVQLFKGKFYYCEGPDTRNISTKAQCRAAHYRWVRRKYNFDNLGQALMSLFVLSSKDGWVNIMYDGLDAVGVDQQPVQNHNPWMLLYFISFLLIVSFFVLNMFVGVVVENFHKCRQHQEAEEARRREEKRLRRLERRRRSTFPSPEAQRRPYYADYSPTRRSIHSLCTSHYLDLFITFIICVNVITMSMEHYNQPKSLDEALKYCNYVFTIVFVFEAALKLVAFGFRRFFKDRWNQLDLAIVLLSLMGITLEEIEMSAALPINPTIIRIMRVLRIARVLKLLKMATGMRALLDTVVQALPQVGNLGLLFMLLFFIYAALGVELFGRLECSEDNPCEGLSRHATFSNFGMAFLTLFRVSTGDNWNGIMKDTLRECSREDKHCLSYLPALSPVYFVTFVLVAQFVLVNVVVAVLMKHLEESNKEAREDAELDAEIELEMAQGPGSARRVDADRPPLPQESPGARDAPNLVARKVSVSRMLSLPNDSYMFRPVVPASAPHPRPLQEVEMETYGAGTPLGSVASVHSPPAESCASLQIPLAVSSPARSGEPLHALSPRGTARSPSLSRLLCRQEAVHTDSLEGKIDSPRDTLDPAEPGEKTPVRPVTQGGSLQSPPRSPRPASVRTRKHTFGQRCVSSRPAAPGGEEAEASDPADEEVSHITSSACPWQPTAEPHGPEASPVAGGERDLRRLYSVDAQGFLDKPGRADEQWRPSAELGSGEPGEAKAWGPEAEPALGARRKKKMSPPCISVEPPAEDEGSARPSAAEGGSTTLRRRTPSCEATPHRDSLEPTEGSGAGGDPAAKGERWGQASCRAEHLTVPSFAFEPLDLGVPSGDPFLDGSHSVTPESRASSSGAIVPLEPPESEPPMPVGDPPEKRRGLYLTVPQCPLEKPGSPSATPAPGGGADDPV
Outline: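 HEK293 cells stably expressing Cav3.2, plated overnight at 37°C, loaded 1 h at 37°C with 3 µM Fluo-4-AM in HBSS/Hepes pH 7.4, then washed. Compound in TEAC buffer (100 mM tetraethylammonium chloride, pH 7.2), 3-fold series from 10 µM to 0.05 nM, 3 min before CaCl2 to a final 10 mM. IC50 fitted sigmoidally to the fluorescence AUC against vehicle signal; mean of at least two independent experiments.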

[3] = target: Voltage-gated inwardly rectifying potassium channel KCNH2 (Homo sapiens, UniProt Q12809); test: Inhibition of human ERG expressed in CHO cells assessed as potassium tail current measured at -40 mV holding potential after 3 mins by QPatch clamp assay; type: cell-based
Outline: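 CHO cells stably expressing hERG, automated QPatch recording. 500-ms depolarization to +20 mV from a holding potential of -80 mV. K+ tail current measured at -40 mV. Effect read 3 min after application.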

[4] = Aqueous solubility of the compound at pH 7 by UV-HPLC method; type: physicochemical
Outline: (§2)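 Compound dispensed from a 10 mM DMSO stock and the solvent evaporated. Residue stirred 24 h at room temperature in buffer: citrate (55 mM) pH 4.0 or phosphate (67 mM) pH 7.0. Mixture filtered by centrifugation. Filtrate concentration measured by HPLC-UV against calibration solutions.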

[5] = Aqueous solubility of the compound at pH 4 by UV-HPLC method; type: physicochemical; outline: as §2
MDR1 [6] = test: Efflux ratio of permeability in MDCK cells expressing MDR1 (unknown origin); type: ADME, cell-based, Canis lupus familiaris; details: dog
Outline: (§3)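 MDR1-transfected MDCK cell monolayers. Compound tested at 1 µM. Apparent permeability measured in both directions, apical to basolateral and basolateral to apical. Efflux ratio taken from the two directional permeabilities.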

MDR1 [7] = test: Apparent permeability across basolateral to apical side in MDCK cells expressing MDR1 (unknown origin) at 1 uM; type: ADME, cell-based, Canis lupus familiaris; details: dog; outline: as §3
MDR1 [8] = test: Apparent permeability across apical to basolateral side in MDCK cells expressing MDR1 (unknown origin) at 1 uM; type: ADME, cell-based, Canis lupus familiaris; details: dog; outline: as §3
[9] = target: Voltage-dependent T-type calcium channel subunit alpha-1G (Homo sapiens, UniProt O43497); test: Inhibition of T-type calcium channel Cav3.1 (unknown origin) expressed in HEK293 cells assessed as calcium influx by Fluo-4-AM dye-based FLIPR assay; type: cell-based; outline: as §1
[10] = target: Voltage-dependent T-type calcium channel subunit alpha-1I (Homo sapiens, UniProt Q9P0X4); test: Inhibition of T-type calcium channel Cav3.3 (unknown origin) expressed in HEK293 cells assessed as calcium influx by Fluo-4-AM dye-based FLIPR assay; type: cell-based; outline: as §1

Row | Compound | IC50 [1] | IC50 [2] | further results
1 | O=C(Nc1ccccc1)N1N=C(c2ccc(Br)cc2)CC1c1ccc(F)cc1 (stereo not given) | > 10000 nM | 68 nM | IC50 [3]: > 10000 nM
2 | O=C(Nc1ccc(F)cc1)N1N=C(c2ccccc2)CC1(CO)c1ccc(F)cc1 (stereo not given) | 2650 nM | 70 nM | solubility [4]: 2 µg/mL (≈ 4.91 µM)
3 | O=C(Nc1ccc(F)cc1)N1N=C(c2cc[n+]([O-])cc2)CC1c1ccc(F)cc1 (stereo not given) | > 10000 nM | 110 nM | –
4 | O=C(Nc1ccccn1)N1N=C(c2ccc(Br)cc2)CC1c1ccc(F)cc1 (stereo not given) | 2180 nM | 393 nM | –
5 | COc1ccc([C@]2(CCO)CC(c3cccnc3)=NN2C(=O)Nc2ccc(Br)cc2)cc1 | 4800 nM | 33 nM | –
6 | CS(=O)(=O)c1ccc(C2CC(c3ccccc3)=NN2C(=O)Nc2ccc(F)cc2)cc1 (stereo not given) | > 10000 nM | 40 nM | solubility [4]: < 1 µg/mL; solubility [5]: < 1 µg/mL
7 | O=C(Nc1ccc(F)cc1)N1N=C(c2ccccc2)CC1(CCO)c1ccccc1 (stereo not given) | 1940 nM | 120 nM | –
8 | CC1CC(c2ccccc2)=NN1C(=O)Nc1ccc(F)cc1 (stereo not given) | 3900 nM | 410 nM | –
9 | O=C(Nc1ccccc1F)N1N=C(c2ccc(Br)cc2)CC1c1ccc(F)cc1 (stereo not given) | > 10000 nM | > 10000 nM | solubility [4]: < 1 µg/mL; solubility [5]: < 1 µg/mL
10 | Cc1ccc(C2(CCN(C)C)CC(c3ccccc3)=NN2C(=O)Nc2ccc(F)cc2)cc1 (stereo not given) | 2200 nM | 240 nM | solubility [4]: 30 µg/mL (≈ 67.5 µM); solubility [5]: 42 µg/mL (≈ 94.5 µM)
11 | O=C(NCCc1ccccc1)N1N=C(c2ccc(Br)cc2)CC1c1ccc(F)cc1 (stereo not given) | 1880 nM | 420 nM | –
12 | CS(=O)(=O)c1ccc(C2(CCO)CC(c3ccccc3)=NN2C(=O)Nc2ccc(F)cc2)cc1 (stereo not given) | > 10000 nM | 420 nM | efflux ratio (MDR1 [6]): 104; Papp B→A at 1 µM (MDR1 [7]): 62 ×10⁻⁶ cm/s; Papp A→B at 1 µM (MDR1 [8]): 0.6 ×10⁻⁶ cm/s
13 | O=C(Nc1ccc(F)cc1)N1N=C(c2ccncc2)C[C@@H]1c1ccc(F)cc1 | 7800 nM | 320 nM | –
14 | O=C(Nc1ccc(F)cc1)N1N=C(c2ccccc2)CC1c1ccc(F)cc1 (stereo not given) | > 10000 nM | 25 nM | solubility [4]: < 1 µg/mL; solubility [5]: < 1 µg/mL
15 | COCC1(c2ccc(C)cc2)CC(c2ccccc2)=NN1C(=O)Nc1ccc(F)cc1 (stereo not given) | > 10000 nM | 350 nM | –
16 | O=C(Nc1ccc(F)cc1)N1N=C(c2ccc(Br)cc2)CC1c1ccc(F)cc1 (stereo not given) | > 10000 nM | 16 nM | solubility [5]: < 1 µg/mL
17 | O=C(Nc1ccc(F)cc1)N1N=C(c2ccncc2)C[C@H]1c1ccc(F)cc1 | 5400 nM | 21 nM | –
18 | CC1=NN(C(=O)Nc2ccc(F)cc2)C(c2ccc(F)cc2)C1 (stereo not given) | > 10000 nM | 900 nM | –
19 | COc1ccc([C@@]2(CCO)CC(c3cccnc3)=NN2C(=O)Nc2ccc(Br)cc2)cc1 | – | > 10000 nM | –

Row | Compound | IC50 [1] | IC50 [2] | further results
20 | Fc1ccc(NC(=S)N2N=C(c3ccc(Br)cc3)CC2c2ccc(F)cc2)cc1 (stereo not given) | > 10000 nM | 281 nM | –
21 | COCCOc1ccc(C2(CCO)CC(c3ccccc3)=NN2C(=O)Nc2ccc(F)cc2)cc1 (stereo not given) | 6300 nM | 60 nM | solubility [4]: 8 µg/mL (≈ 16.8 µM); solubility [5]: 8 µg/mL (≈ 16.8 µM)
22 | CC(C)NC(=O)N1N=C(c2ccc(Br)cc2)CC1c1ccc(F)cc1 (stereo not given) | 2360 nM | 382 nM | –
23 | O=C(Nc1cccc(F)c1)N1N=C(c2ccc(Br)cc2)CC1c1ccc(F)cc1 (stereo not given) | > 10000 nM | 46 nM | IC50 [3]: > 10000 nM
24 | O=C(NC1CCCCC1)N1N=C(c2ccc(Br)cc2)CC1c1ccc(F)cc1 (stereo not given) | 1340 nM | 316 nM | –
25 | Cc1ccc(C2(CCN3CCN(C)CC3)CC(c3ccccc3)=NN2C(=O)Nc2ccc(F)cc2)cc1 (stereo not given) | 3600 nM | 690 nM | solubility [4]: 158 µg/mL (≈ 316 µM); solubility [5]: 477 µg/mL (≈ 955 µM)
26 | O=C(c1ccccc1)N1N=C(c2ccc(Br)cc2)CC1c1ccc(F)cc1 (stereo not given) | > 10000 nM | 5390 nM | –
27 | CN(C)CCOc1ccc(C2(CCO)CC(c3ccccc3)=NN2C(=O)Nc2ccc(F)cc2)cc1 (stereo not given) | > 10000 nM | > 5300 nM | –
28 | CCc1ccc(NC(=O)N2N=C(c3ccc(Br)cc3)CC2c2ccc(F)cc2)cc1 (stereo not given) | > 10000 nM | 613 nM | –
29 | Cc1ccc(C2(CCN3CCOCC3)CC(c3ccccc3)=NN2C(=O)Nc2ccc(F)cc2)cc1 (stereo not given) | 5900 nM | 430 nM | solubility [4]: 1 µg/mL (≈ 2.06 µM); solubility [5]: 371 µg/mL (≈ 762 µM)
30 | O=C(Nc1ccncc1)N1N=C(c2ccccc2)CC1c1ccc(F)cc1 (stereo not given) | 3090 nM | 202 nM | –
31 | COc1ccc(C2=NN(C(=O)Nc3ccc(Cl)cc3)[C@](CCO)(c3cccnc3)C2)cc1 | 5700 nM | 55 nM | solubility [4]: 14 µg/mL (≈ 31 µM); solubility [5]: 27 µg/mL (≈ 59.9 µM); efflux ratio (MDR1 [6]): 17; Papp B→A at 1 µM (MDR1 [7]): 90 ×10⁻⁶ cm/s; Papp A→B at 1 µM (MDR1 [8]): 5.3 ×10⁻⁶ cm/s
32 | CC(C)c1ccc(CC(=O)N[C@H](C)c2ccc(OCC(F)(F)F)cn2)cc1 [SUVECALTAMIDE] | – | 8.2 nM | IC50 [9]: 1.2 nM; IC50 [10]: 1.5 nM
33 | CS(=O)(=O)c1ccc(C2CC(c3ccncc3)=NN2C(=O)Nc2ccc(F)cc2)cc1 (stereo not given) | > 10000 nM | 410 nM | –
34 | CC(C)(C)NC(=O)CN1CCC(CNC(=O)c2cc(F)cc(Cl)c2)CC1 [ULIXACALTAMIDE] | – | 73 nM | IC50 [9]: 37 nM; IC50 [10]: 86 nM
35 | COc1ccc(NC(=O)N2N=C(c3ccc(Br)cc3)CC2c2ccc(F)cc2)cc1 (stereo not given) | > 10000 nM | 447 nM | solubility [4]: < 1 µg/mL; solubility [5]: < 1 µg/mL
36 | Cc1ccc(C2(CCO)CC(c3ccncc3)=NN2C(=O)Nc2ccc(F)cc2)cc1 (stereo not given) | 8600 nM | 330 nM | solubility [4]: 35 µg/mL (≈ 83.6 µM); solubility [5]: 193 µg/mL (≈ 461 µM)
37 | COc1ccc(C2(CCO)CC(c3cccnc3)=NN2C(=O)Nc2ccc(Br)cc2)cc1 (stereo not given) | > 10000 nM | 140 nM | –
